Laboratory results from ChEMBL document CHEMBL3407390, “α2-adrenoceptor antagonists: synthesis, pharmacological evaluation, and molecular modeling investigation of pyridinoguanidine, pyridino-2-aminoimidazoline and their derivatives” (J Med Chem, 2015).

Legend:
[1] = molecular target: T1, Adrenergic receptor alpha-2 (Homo sapiens, UniProt P08913+P18825+P18089); assay: Displacement of [3H]-RX-821002 from human alpha-2 adrenergic receptor in brain prefrontal cortex membrane by liquid scintillation spectrometry; assay type: cell membranes
T1 sequence (P08913 whole entry): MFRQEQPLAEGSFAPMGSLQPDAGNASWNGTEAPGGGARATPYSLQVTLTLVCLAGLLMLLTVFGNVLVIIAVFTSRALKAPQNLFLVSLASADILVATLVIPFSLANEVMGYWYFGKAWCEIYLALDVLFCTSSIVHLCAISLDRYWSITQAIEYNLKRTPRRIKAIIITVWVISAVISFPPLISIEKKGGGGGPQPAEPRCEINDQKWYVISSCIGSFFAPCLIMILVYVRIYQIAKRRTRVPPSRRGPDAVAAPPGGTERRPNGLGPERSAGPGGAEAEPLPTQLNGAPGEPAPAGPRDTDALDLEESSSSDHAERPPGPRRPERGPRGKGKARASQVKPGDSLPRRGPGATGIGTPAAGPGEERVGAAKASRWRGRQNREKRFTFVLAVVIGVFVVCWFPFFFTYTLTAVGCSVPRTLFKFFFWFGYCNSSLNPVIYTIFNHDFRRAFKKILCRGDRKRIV
T1 sequence (P18825 whole entry): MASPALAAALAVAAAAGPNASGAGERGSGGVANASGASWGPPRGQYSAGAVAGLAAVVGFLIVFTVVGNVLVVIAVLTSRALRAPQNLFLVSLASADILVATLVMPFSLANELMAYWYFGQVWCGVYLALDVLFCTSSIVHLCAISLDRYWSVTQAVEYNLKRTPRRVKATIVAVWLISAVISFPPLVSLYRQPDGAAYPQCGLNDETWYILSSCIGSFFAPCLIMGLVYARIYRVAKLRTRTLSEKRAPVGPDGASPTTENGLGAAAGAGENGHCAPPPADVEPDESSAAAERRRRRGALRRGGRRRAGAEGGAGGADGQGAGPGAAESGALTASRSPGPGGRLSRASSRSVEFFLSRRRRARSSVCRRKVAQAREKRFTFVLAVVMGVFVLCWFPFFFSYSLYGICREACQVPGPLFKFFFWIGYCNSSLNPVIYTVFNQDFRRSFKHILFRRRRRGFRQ
T1 sequence (P18089 whole entry): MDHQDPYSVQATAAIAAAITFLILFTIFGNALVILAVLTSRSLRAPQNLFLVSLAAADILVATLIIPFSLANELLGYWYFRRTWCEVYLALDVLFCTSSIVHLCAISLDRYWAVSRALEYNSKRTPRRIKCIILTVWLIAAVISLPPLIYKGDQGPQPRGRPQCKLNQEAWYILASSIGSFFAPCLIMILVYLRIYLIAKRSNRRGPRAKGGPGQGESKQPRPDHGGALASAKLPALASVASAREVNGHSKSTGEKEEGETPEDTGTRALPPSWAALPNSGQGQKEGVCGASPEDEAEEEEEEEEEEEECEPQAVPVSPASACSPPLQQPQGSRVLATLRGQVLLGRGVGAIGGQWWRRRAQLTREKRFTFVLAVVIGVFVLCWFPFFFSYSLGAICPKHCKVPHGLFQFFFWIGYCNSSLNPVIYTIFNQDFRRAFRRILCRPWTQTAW
Method in brief: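 Human prefrontal cortex brain membranes incubated with [3H]RX821002 (2 nM) in 50 mM Tris-HCl, pH 7.5, for 30 min at 25 °C, with competitor at 10 concentrations (10⁻¹²–10⁻³ M). Bound and free ligand separated by rapid vacuum filtration through GF/C filters, then scintillation counting. Adrenaline (10⁻⁵ M) defined nonspecific binding. Ki from one-site nonlinear regression, expressed as pKi.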

[2] = molecular target: T1, Adrenergic receptor alpha-2; assay: Antagonist activity at human alpha-2 adrenergic receptor in brain prefrontal cortex membrane assessed as inhibition of UK14304-induced [35S]-GTPgammaS binding by liquid scintillation spectrometry; assay type: functional, cell membranes
Method in brief: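 Human prefrontal cortex membranes (40 μg protein) incubated 120 min at 30 °C with shaking in 50 mM Tris-HCl pH 7.4 with 1 mM EGTA, 3 mM MgCl2, 100 mM NaCl, GDP and 0.5 nM [35S]GTPγS. Compounds at 10 concentrations (10⁻¹²–10⁻³ M) were tested against agonist UK14304. Filtration through GF/C filters, then scintillation counting. Nonspecific binding defined with 10 μM unlabeled GTPγS; nonlinear curve analysis.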

Rattus norvegicus [3] = assay: Induction of noradrenaline release from Sprague-Dawley rat in prefrontal cortex at 1 to 100 uM local administration measured for every 70 mins by microdialysis; assay type: functional
Method in brief: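 Male Sprague-Dawley rats (250–300 g), probe placed in PFC under 1.5% isoflurane; tested 18–24 h later. Probe perfused with aCSF (pH 7.4) at 1 μL/min. Compounds dissolved in aCSF were given by reverse dialysis at 1, 10, then 100 μM, each for 70 min. Dialysates collected every 35 min; NA measured by HPLC with amperometric detection. Values are % of mean basal (first 3–4 samples); three animals/group.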

Rattus norvegicus [4] = assay: Induction of noradrenaline release from Sprague-Dawley rat in prefrontal cortex at 10 mg/kg, ip […] by microdialysis; assay type: functional; conditions: route intraperitoneal

pKi [1] | Structure (SMILES) | also measured
6.19 | Cl.N=C(N)Nc1ccccn1 | –
5.62 | Cl.N=C(N)Nc1ccc(Br)cn1 | –
5.7 | Cl.N=C(N)Nc1ccc(Cl)cn1 | –
6.03 | Cc1ccc(NC(=N)N)nc1.Cl | –
6.78 | Cl.N=C(N)Nc1ccc2c(n1)CCCC2 | EC50 [2]: 2.71 µM
4.12 | CCNc1ccc(NC(=N)N)nc1.Cl | –
3.79 | Cl.N=C(N)Nc1cccnc1 | –
5.18 | Cl.N=C(N)Nc1ccc(Cl)nc1 | –
4.97 | Cc1ccc(NC(=N)N)cn1.Cl | –
5.57 | Cl.N=C(N)Nc1cnc2c(c1)CCCC2 | –
6.35 | CCNc1ccc(NC(=N)N)cn1.Cl | –
5 | Cl.N=C(N)Nc1ccc([N+](=O)[O-])cn1 | –
5 | Cl.N=C(N)Nc1ccc(N)cn1 | –
6.21 | Cl.N=C(Nc1ccccc1)Nc1ccccn1 | –
6.02 | Cc1ccc(NC(=N)Nc2ccccc2)nc1.Cl | –
6.75 | Cl.N=C(Nc1ccccc1)Nc1ccc2c(n1)CCCC2 | –
5.38 | Cl.N=C(NCCO)Nc1ccccn1 | –
5.21 | Cc1ccc(NC(=N)NCCO)nc1.Cl | –
5.83 | Cl.N=C(NCCO)Nc1ccc2c(n1)CCCC2 | –
6.32 | Cl.N=C(NCc1ccco1)Nc1ccccn1 | –
6.28 | Cc1ccc(NC(=N)NCc2ccco2)nc1.Cl | –
6.67 | Cl.N=C(NCc1ccco1)Nc1ccc2c(n1)CCCC2 | EC50 [2]: 37.01 µM
5.71 | CCCNC(=N)Nc1ccc(Cl)cn1.Cl | –
6.74 | CCCNC(=N)Nc1ccc(C)cn1.Cl | –
4.4 | Cl.c1ccc(NC2=NCc3ccccc3N2)cc1 | –
6.26 | Cl.OCCNC1=NCc2ccccc2N1 | EC50 [2]: 60.34 µM
5.35 | Cl.c1coc(CNC2=NCc3ccccc3N2)c1 | –
4.33 | CCCNC1=NCc2ccccc2N1.Cl | –

Structure (SMILES) | pKi [1] | also measured
Cl.c1ccc(NC2=NCCN2)nc1 | 6.44 | –
Cl.Clc1ccc(NC2=NCCN2)nc1 | 6.25 | –
Cc1ccc(NC2=NCCN2)nc1.Cl | 6.41 | –
Cl.c1cc2c(nc1NC1=NCCN1)CCCC2 | 6.27 | EC50 [2]: 3.57 µM
CCNc1ccc(NC2=NCCN2)nc1.Cl | 5.65 | –
Cl.c1cncc(NC2=NCCN2)c1 | 5.28 | –
Cl.c1nc2c(cc1NC1=NCCN1)CCCC2 | 7.02 | Emax (Rattus norvegicus [3]): 148%; EC50 [2]: 4.23 µM; Activity (Rattus norvegicus [4]): 138%
CCNc1ccc(NC2=NCCN2)cn1.Cl | 7.13 | Emax (Rattus norvegicus [3]): 429%; EC50 [2]: 6.71 µM; Activity (Rattus norvegicus [4]): 186%
Cl.OCCNC1=NCc2cccnc2N1 | 4.49 | –
Cl.c1coc(CNC2=NCc3cccnc3N2)c1 | 4.5 | –
Cl.c1cnc2c(c1)CN=C(NCc1ccc3c(c1)OCO3)N2 | 5.3 | –
